Converted amounts (≈) assume the structure as drawn.
Tests used:
Staphylococcus aureus = assay: Antimicrobial activity against Staphylococcus aureus after 12 to 18 hrs by micro-well dilution method; assay type: functional
Procedure, shortened: (§1)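 Clinical isolates were tested by broth micro-well dilution per NCCLS, in triplicate. Stocks were 10 mg/ml in DMSO, with a 1 mg/ml working solution in methanol. Two-fold serial dilutions ran across 10 wells. Cultures were grown to log phase in Luria Bertani or nutrient broth for 12-18 h at 37 °C and adjusted by OD600 to 10⁷ cfu per well. MIC is the lowest concentration preventing visible growth. Ampicillin and kanamycin served as reference drugs.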

Aspergillus niger [1] = assay: Antifungal activity against Aspergillus niger after 12 to 18 hrs by micro-well dilution method; assay type: functional
Procedure, shortened: (§2)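 Broth micro-well dilution per NCCLS, in triplicate. Compounds were stocked at 10 mg/ml in DMSO and diluted to a 1 mg/ml working solution in methanol. Two-fold serial dilutions ran across 10 wells of medium. Clinical isolates were subcultured on Sabouraud dextrose agar at 37 °C for 48-72 h. Cultures were grown in yeast/peptone/D-glucose medium for 12-18 h at 37 °C and sized by OD600 to 10⁴ cfu per well. MIC is the lowest concentration with no visible growth. Amphotericin-B and nystatin served as reference drugs.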

Salmonella typhimurium = assay: Antimicrobial activity against Salmonella typhimurium after 12 to 18 hrs by micro-well dilution method; assay type: functional, Salmonella enterica subsp. enterica serovar Typhimurium; conditions: Salmonella enterica; procedure, shortened: as §1
Pseudomonas aeruginosa = assay: Antimicrobial activity against Pseudomonas aeruginosa after 12 to 18 hrs by micro-well dilution method; assay type: functional; procedure, shortened: as §1
Bacillus subtilis = assay: Antimicrobial activity against Bacillus subtilis after 12 to 18 hrs by micro-well dilution method; assay type: functional; procedure, shortened: as §1
Candida albicans [2] = assay: Antifungal activity against Candida albicans after 12 to 18 hrs by micro-well dilution method; assay type: functional; procedure, shortened: as §2
Candida albicans [3] = assay: Antifungal activity against Candida albicans after 12 to 18 hrs by broth microdilution method; assay type: functional
Procedure, shortened: (§3)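 Clinical isolate from a medical college microbiology department, subcultured on Sabouraud dextrose agar at 37 °C for 48–72 h. Liquid culture was grown in yeast/peptone/D-glucose medium for 12–18 h at 37 °C, then diluted by OD600 to 10⁴ cfu/100 per well. Compounds were made as a 10 mg/ml DMSO stock and a 1 mg/ml methanol working solution. Twofold serial dilutions ran across 10 wells, in triplicate, per NCCLS micro-well dilution. MIC was the lowest concentration with no visible growth.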

Aspergillus niger [4] = assay: Antifungal activity against Aspergillus niger after 12 to 18 hrs by broth microdilution method; assay type: functional; procedure, shortened: as §3

| Compound | MIC (Staphylococcus aureus) | MIC (Aspergillus niger [1]) | MIC (Salmonella typhimurium) | MIC (Pseudomonas aeruginosa) | MIC (Bacillus subtilis) | MIC (Candida albicans [2]) | MIC (Candida albicans [3]) | MIC (Aspergillus niger [4]) |
| --- | --- | --- | --- | --- | --- | --- | --- | --- |
| O=C(CC(c1ccccc1)S(=O)(=O)c1ccccc1)c1ccc(Br)cc1 (stereo not drawn) | 125 µg/mL (≈ 291 µM) | 62.5 µg/mL (≈ 146 µM) | 250 µg/mL (≈ 582 µM) | 62.5 µg/mL (≈ 146 µM) | 62.5 µg/mL (≈ 146 µM) | 125 µg/mL (≈ 291 µM) |  |  |
| NYSTATIN |  |  |  |  |  |  | 7.81 µg/mL | 7.81 µg/mL |
| COc1ccc(C(CC(=O)c2ccc(Br)cc2)S(=O)(=O)c2ccccc2)cc1OC (stereo not drawn) | 62.5 µg/mL (≈ 128 µM) | 15.6 µg/mL (≈ 31.9 µM) | 1.95 µg/mL (≈ 3.98 µM) | 62.5 µg/mL (≈ 128 µM) | 62.5 µg/mL (≈ 128 µM) | 15.6 µg/mL (≈ 31.9 µM) |  |  |
| O=C(CC(c1ccccc1)S(=O)(=O)c1ccccc1)CC(c1ccccc1)S(=O)(=O)c1ccccc1 (stereo not drawn) | 62.5 µg/mL (≈ 121 µM) | 125 µg/mL (≈ 241 µM) | 250 µg/mL (≈ 482 µM) | 62.5 µg/mL (≈ 121 µM) | 125 µg/mL (≈ 241 µM) | 250 µg/mL (≈ 482 µM) |  |  |
| Cc1ccc(C(CC(=O)CC(c2ccc(C)cc2)S(=O)(=O)c2ccccc2)S(=O)(=O)c2ccccc2)cc1 (stereo not drawn) | 62.5 µg/mL (≈ 114 µM) | 31.2 µg/mL (≈ 57.2 µM) | 31.2 µg/mL (≈ 57.2 µM) | 62.5 µg/mL (≈ 114 µM) | 62.5 µg/mL (≈ 114 µM) | 1.95 µg/mL (≈ 3.57 µM) |  |  |
| C[C@@H]1[C@H](O)[C@@H](C)/C=C/C=C/C=C/C=C/C=C/C=C/C=C/[C@H](O[C@@H]2O[C@H](C)[C@@H](O)[C@H](N)[C@@H]2O)C[C@@H]2O[C@](O)(C[C@@H](O)C[C@@H](O)[C@H](O)CC[C@@H](O)C[C@@H](O)CC(=O)O[C@H]1C)C[C@H](O)[C@H]2C(=O)O [AMPHOTERICIN B] |  |  |  |  |  |  | 15.6 µg/mL (≈ 16.9 µM) | 500 µg/mL (≈ 541 µM) |
| O=C(CC(c1ccccc1)S(=O)(=O)c1ccccc1)c1ccccc1 (stereo not drawn) | 62.5 µg/mL (≈ 178 µM) | 7.81 µg/mL (≈ 22.3 µM) | 1.95 µg/mL (≈ 5.56 µM) | 125 µg/mL (≈ 357 µM) | 31.2 µg/mL (≈ 89.2 µM) | 3.9 µg/mL (≈ 11.1 µM) |  |  |
| O=C(CC(c1ccc(Cl)cc1)S(=O)(=O)c1ccccc1)CC(c1ccc(Cl)cc1)S(=O)(=O)c1ccccc1 (stereo not drawn) | 250 µg/mL (≈ 425 µM) | 125 µg/mL (≈ 213 µM) | 15.6 µg/mL (≈ 26.6 µM) | 250 µg/mL (≈ 425 µM) | 31.2 µg/mL (≈ 53.2 µM) | 1.95 µg/mL (≈ 3.32 µM) |  |  |
| O=C(CC(c1cccc([N+](=O)[O-])c1)S(=O)(=O)c1ccccc1)c1ccc(Cl)cc1 (stereo not drawn) | 125 µg/mL (≈ 291 µM) | 62.5 µg/mL (≈ 145 µM) | 62.5 µg/mL (≈ 145 µM) | 62.5 µg/mL (≈ 145 µM) | 62.5 µg/mL (≈ 145 µM) | 1.95 µg/mL (≈ 4.54 µM) |  |  |
| O=C(CC(c1ccc(Cl)cc1)S(=O)(=O)c1ccccc1)c1ccccc1 (stereo not drawn) | 125 µg/mL (≈ 325 µM) | 125 µg/mL (≈ 325 µM) | 125 µg/mL (≈ 325 µM) | 62.5 µg/mL (≈ 162 µM) | 62.5 µg/mL (≈ 162 µM) | 1.95 µg/mL (≈ 5.07 µM) |  |  |
| COc1cc(C(CC(=O)c2ccc(Br)cc2)S(=O)(=O)c2ccccc2)cc(OC)c1OC (stereo not drawn) | 125 µg/mL (≈ 241 µM) | 7.81 µg/mL (≈ 15 µM) | 1.95 µg/mL (≈ 3.75 µM) | 125 µg/mL (≈ 241 µM) | 31.2 µg/mL (≈ 60.2 µM) | 3.9 µg/mL (≈ 7.51 µM) |  |  |
| O=C(CC(c1ccc(Cl)cc1)S(=O)(=O)c1ccccc1)c1ccc(Cl)cc1 (stereo not drawn) | 250 µg/mL (≈ 596 µM) | 15.6 µg/mL (≈ 37.2 µM) | 125 µg/mL (≈ 298 µM) | 125 µg/mL (≈ 298 µM) | 15.6 µg/mL (≈ 37.2 µM) | 31.2 µg/mL (≈ 74.5 µM) |  |  |
| NC[C@H]1O[C@H](O[C@H]2[C@H](O)[C@@H](O[C@H]3O[C@H](CO)[C@@H](O)[C@H](N)[C@H]3O)[C@H](N)C[C@@H]2N)[C@H](O)[C@@H](O)[C@@H]1O [KANAMYCIN] | 500 µg/mL (≈ 1030 µM) |  | 15.6 µg/mL (≈ 32.2 µM) | 250 µg/mL (≈ 516 µM) | 7.81 µg/mL (≈ 16.1 µM) |  |  |  |
| COc1ccc(C(CC(=O)CC(c2ccc(OC)cc2)S(=O)(=O)c2ccccc2)S(=O)(=O)c2ccccc2)cc1 (stereo not drawn) | 250 µg/mL (≈ 432 µM) | 125 µg/mL (≈ 216 µM) | 62.5 µg/mL (≈ 108 µM) | 125 µg/mL (≈ 216 µM) | 31.2 µg/mL (≈ 54 µM) | 125 µg/mL (≈ 216 µM) |  |  |
| CC1(C)S[C@@H]2[C@H](NC(=O)[C@H](N)c3ccccc3)C(=O)N2[C@H]1C(=O)O [AMPICILLIN] | 500 µg/mL (≈ 1430 µM) |  | 125 µg/mL (≈ 358 µM) | 125 µg/mL (≈ 358 µM) | 250 µg/mL (≈ 715 µM) |  |  |  |

Source: ChEMBL document CHEMBL2311466, “Synthesis and antibacterial and antifungal evaluation of some chalcone based sulfones and bisulfones” (2013)
